The values that follow come from article PMC5680101 (The journal of physical chemistry. B, 2017).

One data set has as its target T1, SELENOK U92C (Homo sapiens, UniProt Q9Y6D0, U92C).
T1 sequence (Q9Y6D0 2-94 U92C): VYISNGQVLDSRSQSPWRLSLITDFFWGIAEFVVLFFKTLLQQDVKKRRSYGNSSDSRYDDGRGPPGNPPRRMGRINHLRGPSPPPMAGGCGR
As to the kind of experiment: steady-state FP anisotropy, DDM desolvation of SELENOK U92C. The settings on record: solubilized in 1.3 mM DDM. In kind it is binding. The gist of the method: (§1)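 Human proteins expressed as MBP fusions and purified in 1.3 mM DDM, which was the starting detergent concentration. Each was labelled with Texas Red C2 maleimide on its single accessible cysteine (C92 in SELENOK, C174 in SELENOS). Samples were diluted in wells with DDM buffers to 200 nM protein in 200 mM NaCl, 50 mM HEPES pH 7.4, 24°C. FP read at […] after 15 min equilibration; 24 h endpoints at 4°C. rmin extrapolated to lowest DDM.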

The target in a further data set is T2, SELENOS U188S (Homo sapiens, UniProt Q9BQE4).
T2 sequence (Q9BQE4 with tags, fused parts or gaps): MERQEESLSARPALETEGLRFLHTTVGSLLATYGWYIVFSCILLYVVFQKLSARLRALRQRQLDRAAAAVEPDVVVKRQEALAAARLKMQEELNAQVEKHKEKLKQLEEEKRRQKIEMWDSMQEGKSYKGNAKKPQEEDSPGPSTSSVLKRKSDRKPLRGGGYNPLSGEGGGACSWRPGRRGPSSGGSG
As to the kind of experiment: steady-state FP anisotropy, DDM desolvation of SELENOS U188S. It counts as binding. The settings on record: solubilized in 1.3 mM DDM. The gist of the method: as §1

A further data set has as its target α-helical proteins. Kind of data set: FP anisotropy, DDM proteomicelles of the α-helical proteins. The settings on record: 200 mM NaCl, 50 mM HEPES, pH 7.4, 24°C. In kind it is binding, Homo sapiens. The gist of the method:
as §1

The conditions of data set [1]: in water; ref Anatrace, [29], [63]; cited from earlier work.

Take `CCCCCCCCCCCCO[C@@H]1O[C@H](CO)[C@@H](O[C@H]2O[C@H](CO)[C@@H](O)[C@H](O)[C@H]2O)[C@H](O)[C@H]1O` [DDM, n-dodecyl-β-D-maltoside]: the “rotational diffusion coefficient, Dr fast” value on SELENOK U92C is on record as ~ 1.3×10^8 s^−1; on SELENOS U188S it was ~ 1.1×10^8 s^−1. The figures for the rmin on SELENOK U92C (200 nM protein) and at SELENOS U188S (200 nM protein) were 0.095 ± 0.002 and 0.103 ± 0.002, respectively. The “apparent Kd relative to the CMC” value at α-helical proteins was “greater than the CMC”. Further, the “Aggregation number, Nagg” value in data set [1] is reported as ~78–149.
